According to paper PMC12412049 (Journal of controlled release : official journal of the …, 2025):

What was measured:
[1] = tested on: U87MG cells; assay: In vitro uptake in U87MG cells; assay type: cell-based, human; details: for Uptake percentage dose (%AD), total / Uptake %AD, intracellular: mean ± SD; for Uptake %AD, intracellular: internalized fraction (1 M NaOH lysis); for Share of radioactivity internalized by cells: after co-incubation 4 h
[2] = tested on: U87MG cells; assay: CCK-8 cell viability of U87MG cells with radiolabeled compounds; details: 0.1 and 0.2 MBq
[3] = tested on: U87MG tumor; assay: In vivo radiotherapy in U87MG tumor-bearing mice; details: for Median survival: U87MG glioma-bearing mice; for Median survival / Tumor weight at the end of the treatment / Tumor volume: 66.6 MBq; for Tumor weight at the end of the treatment / Tumor volume: U87MG tumor-bearing mice, mean ± SD; for Tumor weight at the end of the treatment: 20 days post-treatment, n = 5/group
[4] = Critical micelle; assay type: physicochemical; details: pyrene fluorescent probe, tangent method; DP1R 0.1-100 μM, each with 1 mM GSH
[5] = TEM morphology of self-assembled peptide; assay type: physicochemical
Outline: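 Peptide was dissolved in water above its CMC, with or without 1 mM GSH added to mimic intracellular reducing conditions. Samples were incubated 10 min, applied to copper grids and air-dried overnight. Particle morphology and size were imaged by TEM, with size given as mean ± SD.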

[6] = DLS hydrodynamic diameter and zeta potential; assay type: physicochemical; details: mean ± SD
[7] = tested on: U87MG cells; assay: Intracellular GSH content measurement; assay type: cell-based, human; details: 24 h co-incubation
Outline: (§1)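 U87MG cells were seeded at 2 × 10^5 cells/well and grown 24 h at 37°C. They were then exposed 24 h in serum-free medium to PBS or to unlabeled or 64Cu-labeled peptide conjugate at 0, 25, 50 or 100 μM. Cells were PBS-washed, trypsinized, pelleted at 3000 rpm for 3 min and washed. Intracellular GSH (GSH/GSSG) and ROS were read with commercial kits. Values are mean ± SD.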

[8] = tested on: U87MG tumor; assay: PET imaging in U87MG tumor-bearing mice; details: mouse, in vivo; for Tumor uptake (PET ROI analysis): iv, 7.4 MBq
[9] = tested on: MCF-7 tumor; set-up: species or system mice; details: mouse, in vivo
[10] = tested on: U87MG cells; assay: Intracellular ROS level assay; assay type: cell-based, human; details: 24 h co-incubation
Outline: as §1

[11] = tested on: U87MG tumor; assay: Biodistribution study in U87MG tumor-bearing mice; details: mouse, in vivo
[12] = tested on: U87MG tumor; assay: Tumor section staining; assay type: in vivo, mice; details: tumor sections
[13] = tested on: MCF-7 tumor; set-up: species or system mice; details: mouse, in vivo, 72 h
[14] = 0.05 MBq, 4 h, 37°C, gamma counter
[15] = normalized to stained control (set as 1.0), mean ± SD

[Cl][64Cu][Cl] [[^64Cu]CuCl2, reference compound]
Uptake by U87MG cells (in words) ([1]; 0.05-1 MBq, 4 h): Negligible uptake | Cytotoxicity against tumor cells (in words) [2]: Neither 0.1 MBq nor 0.2 MBq free [^64Cu]CuCl2 demonstrated notable cytotoxicity | Median survival [3]: 20 days | Tumor weight at the end of the treatment [3]: 2.36 ± 0.35 g

DOTA-PEP1-c(RGDyK) (head to tail) [DP1R]
Critical micelle concentration (CMC) [4]: 13.962 µM | Nanostructure formation under TEM ([5]; absence of GSH incubation): no nanostructure formation was observed | Average diameter of micelle-like structures under TEM ([5]; in water above the CMC, 1 mM GSH, 10 min incubation, mean ± SD): approximately 27.55 ± 6.43 nm | Hydrodynamic diameter ([6]; DLS in PBS, after incubation with GSH): 284.28 ± 27.99 nm | Zeta potential ([6]; after incubation with GSH): −36.43 ± 1.89 mV | Zeta potential ([6]; before incubation with GSH): 3.65 ± 0.49 mV | Reduction of intracellular GSH levels ([7]; 25 μM): 17% | Reduction of intracellular GSH levels ([7]; 100 μM): exceeding 52%

[^64Cu]Cu-DOTA-PEP1-c(RGDyK) (head to tail) [[^64Cu]Cu-DP1R]
Retention index (RI) [8]: 21.90% (± 41.29%) | Tumor retention vs. control via PET imaging [8]: 2 fold | Tumor uptake (PET ROI analysis) ([8]; 4 h): 6.90 ± 0.98 %ID/g | Tumor uptake (PET ROI analysis) ([8]; 72 h): 6.20 ± 1.61 %ID/g | Uptake %AD relative to the [^64Cu]Cu-DR group ([1]; 0.05 MBq, 4 h): 5.83 times | Uptake percentage dose (%AD), total [1, 14]: 9.09 ± 0.48 %AD | Uptake %AD, intracellular ([1]; 0.05 MBq, 4 h): 8.27 ± 0.44 %AD | Share of radioactivity internalized by cells ([1]; 0.05 MBq): 90.98% | Uptake percentage dose (%AD), total ([1]; 0.1 MBq, 4 h): 7.50 ± 0.32 %AD | Tumor uptake in MCF-7 subcutaneous tumor model (in words) [9]: no significant tumor uptake | Effect on intracellular ROS level (in words) [10]: enhance the ROS level | Median survival [3]: 36 days | Tumor weight at the end of the treatment [3]: 0.25 ± 0.03 g | Tumor volume ([3]; twenty days after injection): 122.20 ± 19.92 mm^3 | Tumor volume of PBS group relative to treated group ([3]; twenty days after injection): 12.1 times | Tumor volume of [^64Cu]Cu-DR group relative to [^64Cu]Cu-DP1R group ([3]; twenty days after injection): 3.33 times | Blood pool uptake (biodistribution) ([11]; 72 h): 1.01± 0.5 %ID/g | Kidneys uptake (biodistribution) ([11]; 72 h): 1.43 ± 0.09 %ID/g | Tumor uptake (biodistribution) ([11]; 72 h): 7.79 ± 1.08 %ID/g | Apoptotic induction (TUNEL) vs PBS group [12]: 101.6 fold | Ki-67 relative expression (proliferative activity) ([12]; IHC, normalized to stained control (set as 1.0), mean ± SD): 1.35 ± 0.17 | ROS relative fluorescence intensity [12, 15]: 7.87 ± 0.70 | TUNEL relative fluorescence intensity (apoptosis) [12, 15]: 140.21 ± 24.88 | γ-H2AX relative fluorescence intensity (DNA damage) [12, 15]: 59.3 ± 11.49 | Decrease in Ki-67 index ([12]; vs PBS group): 3.1 fold | Effect on intracellular GSH (in words) [7]: effectively reduce intracellular GSH | Tumor uptake (biodistribution) [13]: 0.47 ± 0.10 %ID/g

[^64Cu]Cu-DOTA-PEP2-c(RGDyK) (head to tail) [[^64Cu]Cu-DP2R]
Tumor uptake (PET ROI analysis) ([8]; 4 h): 5.53 ± 0.36 %ID/g | Tumor uptake (PET ROI analysis) ([8]; 72 h): 2.93 ± 0.36 %ID/g | Lower 72h tumor retention relative to DP1R probe [11]: 58% | Tumor uptake (biodistribution) ([11]; 72 h): 3.28 ± 0.45 %ID/g

[^64Cu]Cu-DOTA-c(RGDyK) [[^64Cu]Cu-DR]
Uptake percentage dose (%AD), total [1, 14]: 1.56 ± 0.78 %AD | Uptake %AD, intracellular ([1]; 0.05 MBq, 4 h): 0.10 ± 0.02 %AD | Share of radioactivity internalized by cells ([1]; 0.05 MBq): 87.82% | Median survival [3]: 26 days | Tumor weight at the end of the treatment [3]: 0.87 ± 0.03 g | Tumor volume ([3]; twenty days after injection): 407.00 ± 66.34 mm^3
